Source: ChEMBL document CHEMBL1145421, “Discovery of novel antitumor antimitotic agents that also reverse tumor resistance” (J Med Chem, 2007)

Legend:
[1] = Cytotoxicity against human T24 cells after 48 hrs by SRB binding assay; assay type: cell-based; conditions: T-24, 48 h
MCF7 [2] = assay: Cytotoxicity against human MCF7 cells after 48 hrs by SRB binding assay; assay type: functional, cell-based; conditions: MCF7, 48 h
Method in brief: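 Drug-sensitive MCF-7 cells seeded at ~15% confluency and allowed 24 h recovery. Exposed 48 h to graded concentrations. Survival measured by SRB binding as % decrease versus ethanol-vehicle controls, mean of triplicate wells.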

[3] = Cytotoxicity against MRP1 overexpressing human MCF7/VP cells after 48 hrs by SRB binding assay; assay type: functional, cell-based
Method in brief: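 MCF-7/VP (MRP1-expressing, Pgp-negative) cells seeded at ~15% confluency and allowed 24 h to attach. Exposed 48 h to graded concentrations without vincristine. Survival measured by SRB binding versus ethanol controls.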

[4] = Cytotoxicity against Pgp overexpressing human NCI/ADR cells after 48 hrs by SRB binding assay; assay type: functional, cell-based; conditions: NCI/ADR-RES
Method in brief: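 NCI/ADR (Pgp-overexpressing) cells seeded at ~15% confluency and allowed 24 h to attach. Exposed 48 h to graded concentrations, as solubility allowed, without vinblastine. Survival measured by sulforhodamine B binding as % decrease in SRB binding versus ethanol-vehicle controls, mean of three wells per condition.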

HL-60 [5] = assay: Cell cycle arrest in HL60 cells assessed as accumulation in G0/G1 phase at 200 nM; assay type: functional, Homo sapiens
Method in brief: (§1)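 HL-60 cells exposed 24 or 48 h to drug or ethanol vehicle. Nuclei prepared by detergent-trypsin method: citrate/sucrose/DMSO buffer, trypsin, then trypsin inhibitor plus RNase A, then propidium iodide with spermine, 30 min at 4 °C. Filtered, resuspended, DNA content measured by flow cytometry. Percentages given for G0/G1, S and G2/M. Mean ± SEM.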

[6] = Growth inhibition of Pgp deficient MCF7/VP cells expressing MRP1; assay type: functional, cell-based; conditions: Homo sapiens
Method in brief: (§2)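 NCI/ADR (Pgp-overexpressing) or MCF-7/VP (MRP1-expressing, Pgp-negative) cells were seeded at about 15% confluency and allowed to attach for 24 h. They were then exposed for 48 h to varying compound concentrations, limited by solubility, without added vinca drug. Survival was read by sulforhodamine B binding against ethanol solvent controls. Each value is the mean of three equally treated wells.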

HL-60 [7] = assay: Cell cycle arrest in HL60 cells assessed as accumulation in […] phase at 200 nM; assay type: functional, Homo sapiens; method in brief: as §1
HL-60 [8] = assay: Cell cycle arrest in HL60 cells assessed as accumulation in S phase at 200 nM; assay type: functional, Homo sapiens; method in brief: as §1
MCF7 [9] = assay: Growth inhibition of Pgp deficient MCF7 cells expressing MRP1; assay type: functional, cell-based; conditions: Homo sapiens; method in brief: as §2
[10] = Growth inhibition of NCI/ADR cells expressing Pgp/MRP1; assay type: functional, cell-based; conditions: Homo sapiens, NCI/ADR-RES; method in brief: as §2

## COc1ccc(CCc2cn(Cc3ccccc3)c3nc(N)nc(C)c23)cc1
[1]
  IC50: 31.7 µM
MCF7 [2]
  IC50: 13 µM
[3]
  IC50: 22.7 µM
[4]
  IC50: 21.7 µM

## CC(=O)O[C@H]1C(=O)[C@@]2(C)[C@H]([C@H](OC(=O)c3ccccc3)[C@]3(O)C[C@H](OC(=O)[C@H](O)[C@@H](NC(=O)c4ccccc4)c4ccccc4)C(C)=C1C3(C)C)[C@]1(OC(C)=O)CO[C@@H]1C[C@@H]2O [PACLITAXEL]
HL-60 [5]
  Activity: 67.3%
[6]
  IC50: 0.0028 µM
HL-60 [7]
  Activity: 10.5%
HL-60 [8]
  Activity: 22.2%
MCF7 [9]
  IC50: 0.0025 µM
[10]
  IC50: 2.7 µM

## COc1cccc(CCc2cn(Cc3ccccc3)c3nc(N)nc(C)c23)c1
[1]
  IC50: 25 µM
MCF7 [2]
  IC50: 8 µM
[3]
  IC50: 22 µM
[4]
  IC50: 5.7 µM
